According to ChEMBL document CHEMBL1121663, “(Acylaryloxy)acetic acid diuretics. 3. 2,3-Dihydro-5-acyl-2-benzofurancarboxylic acids, a new class of uricosuric diuretics” (1981):
“And” between values parts separate entries of the source, which are not always exact repeats. Identical values can stand only once.

Experiments:
Rattus norvegicus [1] = test: Natriuretic activity in rats at 3 mg/kg of dosage; mequiv of Na; format: functional
Summary of the method: (§1)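 Rats housed three per metabolism cage received placebo vehicle or compound as a suspension in a final volume of 5.0 mL orally, with placebo groups run concurrently. Urine was collected over 0–5 h and analysed for Na+, K+ and Cl− by standard methods. Values are mequiv per cage, given as geometric means of three cages per dose level.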

Canis familiaris [2] = test: Diuretic activity in dogs following 5 mg/kg i.v. administration.; format: functional, Canis lupus familiaris, Urine; conditions: route intravenous
Rattus norvegicus [3] = test: Natriuretic activity in rats at 81 mg/kg of dosage; mequiv of Na; format: functional; summary of the method: as §1
Canis familiaris [4] = test: Compound was tested for diuretic activity in dogs at 5 mg/kg dose after oral administration measured as microequivalent of Cl-/minute; format: functional, Canis lupus familiaris, Urine
Summary of the method: (§2)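 Oral dog test: water loading (250 mL po, then 500 mL 1 h later). One hour later bladders were emptied by catheter and compound or placebo given in gelatin capsules. Dogs were kept in metabolism cages. Voided urine plus catheterized bladder urine was pooled at 5 h, and Na+, K+ and Cl- were measured by standard methods. Geometric means are reported.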

[5] = Compound was tested for natriuretic activity in chimpanzee at 5 mg/kg dose activity is measured as ratio of clearance of urate / […]; Curate/Cinulin; format: functional
Summary of the method: (§3)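 Inulin iv gave GFR; urate and inulin clearances and Na+, K+, Cl- excretion were measured by AutoAnalyzer. Controls were three 20-min periods; compound was given orally in aqueous solution via nasal catheter. Response was the mean of eight 15-20 min periods, reported as treatment minus control from single experiments.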

Rattus norvegicus [6] = test: Natriuretic activity in rats at 9 mg/kg of dosage; mequiv of Na; format: functional; summary of the method: as §1
Canis familiaris [7] = test: Compound was tested for diuretic activity in dogs at 5 mg/kg dose after oral administration measured as microequivalent of K+/minute; format: functional, Canis lupus familiaris, Urine; summary of the method: as §2
Pan troglodytes [8] = test: Compound was tested for natriuretic activity in chimpanzee at 5 mg/kg dose activity is measured as microequivalent of Na+/minute; muequiv of Na+/min; format: functional; summary of the method: as §3
Canis familiaris [9] = test: Compound was tested for diuretic activity in dogs at 5 mg/kg dose after intravenous administration, activity is expressed as urine volume; 0.6/1.3; format: functional, Canis lupus familiaris
Rattus norvegicus [10] = test: Natriuretic activity in rats at 27 mg/kg of dosage; mequiv of Na; format: functional; summary of the method: as §1
Canis familiaris [11] = test: Compound was tested for diuretic activity in dogs at 5 mg/kg dose after oral administration measured as microequivalent of Na+/minute; format: functional, Canis lupus familiaris, Urine; summary of the method: as §2
Canis familiaris [12] = test: Compound was tested for diuretic activity in dogs at 5 mg/kg dose after intravenous administration measured as microequivalent of Cl-/minute; 12/586 (Control/Drug treated); format: functional, Canis lupus familiaris, Urine
Summary of the method: (§4)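 Intravenous dog clearance study. A priming iv injection of 1.5 mL/kg isoosmotic pH 7.4 phosphate buffer (20 mg PO4/kg) was given first. This was followed by infusion of 3 mL/min pH 7.4 buffer containing 4% mannitol (6.9 mg PO4/min) throughout the experiment. Urinary Na+, K+ and Cl- were measured by standard methods. Each value is the mean of the two highest consecutive 15-min collections.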

Canis familiaris [13] = test: Compound was tested for diuretic activity in dogs at 5 mg/kg dose after intravenous administration measured as microequivalent of K+/minute; 4/54 (Control/Drug treated); format: functional, Canis lupus familiaris, Urine; summary of the method: as §4
Canis familiaris [14] = test: Compound was tested for diuretic activity in dogs at 5 mg/kg dose after intravenous administration, activity is expressed as urine volume; 1/6; format: functional, Canis lupus familiaris
Pan troglodytes [15] = test: Compound was tested for natriuretic activity in chimpanzee at 5 mg/kg dose activity is measured as microequivalent of Na+/m; muequiv of Na+/minute; format: functional; summary of the method: as §3
Canis familiaris [16] = test: Compound was tested for diuretic activity in dogs at 5 mg/kg dose after intravenous administration measured as microequivalent of Na+/minute; 13/565 (Control/Drug treated); format: functional, Canis lupus familiaris, Urine
Canis familiaris [17] = test: Compound was tested for diuretic activity in dogs at 5 mg/kg dose after intravenous administration measured as microequivalent of K+/minute; 9/46 (Control/Drug treated); format: functional, Canis lupus familiaris, Urine; summary of the method: as §4
Canis familiaris [18] = test: Compound was tested for diuretic activity in dogs at 5 mg/kg dose after intravenous administration, activity is expressed as urine volume; 0.6/6; format: functional, Canis lupus familiaris
Canis familiaris [19] = test: Compound was tested for diuretic activity in dogs at 5 mg/kg dose after intravenous administration measured as microequivalent of Cl-/minute; 2/612 (Control/Drug treated); format: functional, Canis lupus familiaris, Urine; summary of the method: as §4
Canis familiaris [20] = test: Diuretic activity in dogs following 5 mg/kg oral administration.
Rattus norvegicus [21] = test: Compound was tested for natriuretic activity in rats at 27 mg/kg of dosage; format: functional; summary of the method: as §1
Canis familiaris [22] = test: Compound was tested for diuretic activity in dogs at 5 mg/kg dose after intravenous administration measured as microequivalent of Na+/minute; 12/166 (Control/Drug treated); format: functional, Canis lupus familiaris, Urine
Canis familiaris [23] = test: Compound was tested for diuretic activity in dogs at 5 mg/kg dose after intravenous administration measured as microequivalent of Cl-/minute; 5/156 (Control/Drug treated); format: functional, Canis lupus familiaris, Urine; summary of the method: as §4
Canis familiaris [24] = test: Compound was tested for diuretic activity in dogs at 5 mg/kg dose after intravenous administration measured as microequivalent of K+/minute; 15/33 (Control/Drug treated); format: functional, Canis lupus familiaris, Urine; summary of the method: as §4
Canis familiaris [25] = test: Compound was tested for diuretic activity in dogs at 5 mg/kg dose after intravenous administration measured as microequivalent of Cl-/minute; 6/70 (Control/Drug treated); format: functional, Canis lupus familiaris, Urine; summary of the method: as §4
Canis familiaris [26] = test: Compound was tested for diuretic activity in dogs at 5 mg/kg dose after intravenous administration measured as microequivalent of K+/minute; 10/18 (Control/Drug treated); format: functional, Canis lupus familiaris, Urine; summary of the method: as §4
Canis familiaris [27] = test: Compound was tested for diuretic activity in dogs at 5 mg/kg dose after intravenous administration measured as microequivalent of K+/minute; 6/18 (Control/Drug treated); format: functional, Canis lupus familiaris, Urine; summary of the method: as §4
Canis familiaris [28] = test: Compound was tested for diuretic activity in dogs at 5 mg/kg dose after intravenous administration measured as microequivalent of Cl-/minute; 16/271 (Control/Drug treated); format: functional, Canis lupus familiaris, Urine; summary of the method: as §4
Canis familiaris [29] = test: Compound was tested for diuretic activity in dogs at 5 mg/kg dose after intravenous administration measured as microequivalent of Na+/minute; 52/264 (Control/Drug treated); format: functional, Canis lupus familiaris, Urine
Canis familiaris [30] = test: Compound was tested for diuretic activity in dogs at 5 mg/kg dose after intravenous administration measured as microequivalent of Cl-/minute (Control/Drug treated); format: functional, Canis lupus familiaris, Urine; conditions: in the assay text read “oral” for “intravenous”
Canis familiaris [31] = test: Compound was tested for diuretic activity in dogs at 5 mg/kg dose after intravenous administration measured as microequivalent of K+/minute (Control/Drug treated); format: functional, Canis lupus familiaris, Urine; conditions: in the assay text read “oral” for “intravenous”
Canis familiaris [32] = test: Compound was tested for diuretic activity in dogs at 5 mg/kg dose after oral administration measured as microequivalent of Na+/minute
Canis familiaris [33] = test: Compound was tested for diuretic activity in dogs at 5 mg/kg dose after oral administration, activity is expressed as urine volume
Canis familiaris [34] = test: Compound was tested for diuretic activity in dogs at 5 mg/kg dose after intravenous administration measured as microequivalent of Cl-/minute; 5/102 (Control/Drug treated); format: functional, Canis lupus familiaris, Urine; summary of the method: as §4
Canis familiaris [35] = test: Compound was tested for diuretic activity in dogs at 5 mg/kg dose after intravenous administration measured as microequivalent of Na+/minute; 20/108 (Control/Drug treated); format: functional, Canis lupus familiaris, Urine
Canis familiaris [36] = test: Compound was tested for diuretic activity in dogs at 5 mg/kg dose after intravenous administration measured as microequivalent of K+/minute; 6/36 (Control/Drug treated); format: functional, Canis lupus familiaris, Urine; summary of the method: as §4
Canis familiaris [37] = test: Compound was tested for diuretic activity in dogs at 5 mg/kg dose after intravenous administration activity is measured as microequivalent of Cl-/minute (Control/Drug treated); format: functional, Canis lupus familiaris, Urine; conditions: in the assay text read “oral” for “intravenous”
Canis familiaris [38] = test: Compound was tested for diuretic activity in dogs at 5 mg/kg dose after intravenous administration measured as microequivalent of Na+/minute; 5/95 (Control/Drug treated); format: functional, Canis lupus familiaris, Urine
Rattus norvegicus [39] = test: Compound was tested for natriuretic activity in rats at 3 mg/kg of dosage; mequiv of Na+ x 100/cage; format: functional; summary of the method: as §1
Canis familiaris [40] = test: Compound was tested for diuretic activity in dogs at 5 mg/kg dose after intravenous administration, activity is expressed as urine volume; 1/2; format: functional, Canis lupus familiaris
Canis familiaris [41] = test: Compound was tested for diuretic activity in dogs at 5 mg/kg dose after intravenous administration measured as microequivalent of K+/minute; 6/37 (Control/Drug treated); format: functional, Canis lupus familiaris, Urine; summary of the method: as §4
Canis familiaris [42] = test: Compound was tested for diuretic activity in dogs at 5 mg/kg dose after intravenous administration measured as microequivalent of Cl-/minute; 4/72 (Control/Drug treated); format: functional, Canis lupus familiaris, Urine; summary of the method: as §4

Row | Compound | Oral activity (Rattus norvegicus [1]) | Oral activity (Rattus norvegicus [3]) | Ratio [5] | Oral activity (Rattus norvegicus [6]) | Oral activity (Pan troglodytes [8]) | Oral activity (Rattus norvegicus [10]) | Oral activity (Canis familiaris [4]) | Oral activity (Canis familiaris [7]) | Urine volume (Canis familiaris [20]) [mL] | Oral activity (Canis familiaris [11]) | also measured
1 | O=C(c1cccs1)c1cc2c(c(Cl)c1Cl)OC(C(=O)O)C2 (stereo not given) | 175 | 310 | 0.34 | 191 | 1360 | 257 |  |  |  |  | Urine volume (Canis familiaris [2]): 432 mL and 541 mL; Oral activity (Canis familiaris [4]; 5 mg/kg): 24.6 and 48.5; Oral activity (Canis familiaris [7]; 5 mg/kg): 4.2 and 5.2; Urine volume (Canis familiaris [9]): 0.6 mL/min; Oral activity (Canis familiaris [11]; 5 mg/kg): 18.7 and 37.7
2 | O=C(O)C1Cc2cc(C(O)c3cccs3)c(Cl)c(Cl)c2O1 (stereo not given) | 25 | 180 | 0.15 | 40 |  | 80 |  |  |  |  | Cl- excretion (Canis familiaris [12]): 586 µequiv/min; K+ excretion (Canis familiaris [13]): 54 µequiv/min; Urine volume (Canis familiaris [14]): 1 mL/min; Oral activity (Pan troglodytes [15]): 550
3 | O=C(O)C1Cc2cc(Cc3cccs3)c(Cl)c(Cl)c2O1 (stereo not given) | 7 | 21 | 0.185 | 19 | 206 |  | 40.6 | 7.4 | 433 | 30.1 | Na+ excretion (Canis familiaris [16]): 565 µequiv/min; K+ excretion (Canis familiaris [17]): 46 µequiv/min; Urine volume (Canis familiaris [18]): 0.6 mL/min; Cl- excretion (Canis familiaris [19]): 612 µequiv/min; Oral activity (Rattus norvegicus [21]): 19
4 | NS(=O)(=O)c1cc2c(cc1Cl)NCNS2(=O)=O [HYDROCHLOROTHIAZIDE] |  |  |  | 112 | 144 |  |  |  |  |  | Na+ excretion (Canis familiaris [22]): 166 µequiv/min; Cl- excretion (Canis familiaris [23]): 156 µequiv/min; K+ excretion (Canis familiaris [24]): 33 µequiv/min
5 | COc1ccc(C(=O)c2cc3c(c(Cl)c2Cl)OC(C(=O)O)C3)cc1 (stereo not given) | 40 | 194 |  | 96 |  | 129 | 17.8 | 2.9 | 307 | 14.4 | Cl- excretion (Canis familiaris [25]): 70 µequiv/min; K+ excretion (Canis familiaris [26]): 18 µequiv/min
6 | O=C(O)C1Cc2cc(S(=O)(=O)c3cccs3)c(Cl)c(Cl)c2O1 (stereo not given) | 10 | 65 |  | 19 |  | 44 | 9.1 | 1.4 | 246 | 7.6 | K+ excretion (Canis familiaris [27]): 18 µequiv/min; Cl- excretion (Canis familiaris [28]): 271 µequiv/min; Na+ excretion (Canis familiaris [29]): 264 µequiv/min
7 | O=CC1Cc2cc(C(=O)c3cccs3)c(Cl)c(Cl)c2O1 (stereo not given) | 74 | 144 |  | 84 |  | 107 | 21.6 | 3.1 | 337 | 16.3 | Oral activity (Canis familiaris [30]): 21.6; Oral activity (Canis familiaris [31]): 3.1; Oral activity (Canis familiaris [32]): 16.3; Oral activity (Canis familiaris [33]): 337 mL
8 | O=C(Cc1ccccc1)c1cc2c(c(Cl)c1Cl)OC(C(=O)O)C2 (stereo not given) | 25 | 173 | 0.315 | 80 | 513 | 126 |  |  |  |  | Cl- excretion (Canis familiaris [34]): 102 µequiv/min; Na+ excretion (Canis familiaris [35]): 108 µequiv/min; K+ excretion (Canis familiaris [36]): 36 µequiv/min
9 | CCOC(=O)C1Cc2cc(C(=O)c3cccs3)c(Cl)c(Cl)c2O1 (stereo not given) | 76 | 167 |  | 87 |  | 128 | 8.7 | 1.6 | 166 | 7.7 | Oral activity (Canis familiaris [31]): 1.6; Oral activity (Canis familiaris [32]): 7.7; Oral activity (Canis familiaris [37]): 8.7
10 | Cc1c(C(=O)c2cccs2)cc2c(c1C)OC(C(=O)O)C2 (stereo not given) |  | 71 |  | 68 |  | 61 |  |  |  |  | Na+ excretion (Canis familiaris [38]): 95 µequiv/min; Oral activity (Rattus norvegicus [39]): 29; Urine volume (Canis familiaris [40]): 1 mL/min; K+ excretion (Canis familiaris [41]): 37 µequiv/min; Cl- excretion (Canis familiaris [42]): 72 µequiv/min
